Results: ChEMBL document CHEMBL1147848, “1-(5-Carboxy- and 5-carbamoylindol-1-yl)propan-2-ones as inhibitors of human cytosolic phospholipase A2alpha: bioisosteric replacement of the carboxylic acid and carboxamide moiety” (Bioorg Med Chem, 2007)
Activity calls are given as the source filed them. No cut-off for these calls is given here.

Tests used:
[1] = biological target: T1, Cytosolic phospholipase A2 (Homo sapiens, UniProt P47712); assay: Inhibition of human platelet cPLA2-alpha assessed as arachidonic acid release by vesicle assay
T1 sequence (P47712 whole entry): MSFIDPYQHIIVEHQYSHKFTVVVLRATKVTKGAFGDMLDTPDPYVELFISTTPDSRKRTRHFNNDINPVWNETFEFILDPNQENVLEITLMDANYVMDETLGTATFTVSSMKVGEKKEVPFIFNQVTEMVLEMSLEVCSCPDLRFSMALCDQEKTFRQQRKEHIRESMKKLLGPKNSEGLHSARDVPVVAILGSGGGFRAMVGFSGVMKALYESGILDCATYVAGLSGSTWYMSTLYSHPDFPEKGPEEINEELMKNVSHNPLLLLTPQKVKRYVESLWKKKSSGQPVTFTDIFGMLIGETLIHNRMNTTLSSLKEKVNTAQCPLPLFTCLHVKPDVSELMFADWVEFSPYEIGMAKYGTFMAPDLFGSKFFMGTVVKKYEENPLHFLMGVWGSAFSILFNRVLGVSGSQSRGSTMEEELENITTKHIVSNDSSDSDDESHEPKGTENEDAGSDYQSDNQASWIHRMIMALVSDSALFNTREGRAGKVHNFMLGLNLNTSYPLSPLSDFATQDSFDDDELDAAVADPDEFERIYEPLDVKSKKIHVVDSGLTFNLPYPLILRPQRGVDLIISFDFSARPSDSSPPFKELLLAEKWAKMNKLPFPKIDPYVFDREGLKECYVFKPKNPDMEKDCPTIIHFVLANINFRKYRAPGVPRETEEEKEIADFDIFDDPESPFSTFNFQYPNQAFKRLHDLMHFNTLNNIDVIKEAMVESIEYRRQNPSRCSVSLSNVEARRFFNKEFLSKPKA
Procedure, shortened: (§1)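 cPLA2α isolated from human platelets. Highest test concentration 10 µM, kept low to limit inhibitor mole fraction in the interface. Incubated 60 min. Released arachidonic acid is cleaned up by solid-phase extraction, then quantified by reversed-phase HPLC with UV detection at 200 nm.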

[2] = biological target: T2, Cytosolic phospholipase A2 (Homo sapiens) (UniProt P47712); assay: Inhibition of human platelet cPLA2-alpha assessed as arachidonic acid release at 10 uM by vesicle assay; procedure, shortened: as §1
T2 sequence (whole entry): T1 sequence (P47712 whole entry)

CCCCCCCCc1ccc(OCC(=O)Cn2ccc3cc(C(=O)NC)ccc32)cc1
IC50 [1]: 370 nM

CCCCCCCCc1ccc(OCC(=O)Cn2ccc3cc(S(=O)(=O)NC)ccc32)cc1
IC50 [1]: 310 nM

CCCCCCCCc1ccc(OCC(=O)Cn2ccc3cc(-c4noc(=O)[nH]4)ccc32)cc1
IC50 [1]: 3500 nM

CCCCCCCCc1ccc(OCC(=O)Cn2ccc3cc(C(=O)N4CCOCC4)ccc32)cc1
IC50 [1]: 500 nM

CCCCCCCCc1ccc(OCC(=O)Cn2ccc3cc(-c4nnn[nH]4)ccc32)cc1
IC50 [1]: 1100 nM

CCCCCCCCc1ccc(OCC(=O)Cn2ccc3cc(S(=O)(=O)N(C)C)ccc32)cc1
IC50 [1]: 500 nM

CCCCCCCCc1ccc(OCC(=O)Cn2ccc3cc(/C=C4\SC(=O)NC4=O)ccc32)cc1
inhibition [2]: 29%

CCCCC/C=C\C/C=C\C/C=C\C/C=C\CCCC(=O)C(F)(F)F [ARACHIDONYL TRIFLUOROMETHYLKETONE]
IC50 [1]: 2300 nM

CCCCCCCCc1ccc(OCC(=O)Cn2cc(C(=O)OC)c3cc(C(=O)O)ccc32)cc1
IC50 [1]: 5 nM

CCCCCCCCc1ccc(OCC(=O)Cn2ccc3cc(C(=O)N(C)C)ccc32)cc1
IC50 [1]: 840 nM

CCCCCCCCc1ccc(OCC(=O)Cn2ccc3cc(S(N)(=O)=O)ccc32)cc1
IC50 [1]: 390 nM

CCCCCCCCc1ccc(OCC(=O)Cn2ccc3cc(-c4nc(Cc5ccccc5)no4)ccc32)cc1
Activity [2]: inactive

CCCCCCCCc1ccc(OCC(=O)Cn2ccc3cc(-c4nc(CC)no4)ccc32)cc1
Activity [2]: inactive
